These results are taken from PMC5376495 (ACS combinatorial science, 2017).

Where a SMILES comes first, the peptide text is derived from it. [ ]: non-standard residue; d: D form. The star is where a group is joined. Benzoyl(4-tBu) = CC(C)(C)c1ccc(C(=O)*)cc1; Lys(Et2) = CCN(CC)CCCC[C@H](N)C(=O)O

Test [1] concerns PRC2 complexes containing EED mutations (F97A, W364A, Y365A). Nature of the test: PRC2 methyltransferase assay with EED aromatic cage mutants. It counts as biochemical. The method, boiled down:
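EZH2:EED:SUZ12 complexes carrying EED cage mutations made by site-directed mutagenesis, co-expressed in baculovirus-infected Sf9 cells, and FLAG-affinity purified like wild type. Reaction ran 1 h at 23 °C in 20 mM Tris-HCl pH 8, 5 mM DTT, 0.01% Triton X-100 with 1 µM 3H-SAM, 1 µM biotinylated H3(21–44), and 20 nM complex. Stopped by adding 7.5 M guanidine-HCl. Scintillation proximity read-out on streptavidin Flash-plates after 2 h. Normalised to no-compound (100%) and no-enzyme (0%) CPM.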

Test [2] addresses EED (Homo sapiens, UniProt O75530). Conditions: cited from earlier work.

EED, sequence (O75530 whole entry): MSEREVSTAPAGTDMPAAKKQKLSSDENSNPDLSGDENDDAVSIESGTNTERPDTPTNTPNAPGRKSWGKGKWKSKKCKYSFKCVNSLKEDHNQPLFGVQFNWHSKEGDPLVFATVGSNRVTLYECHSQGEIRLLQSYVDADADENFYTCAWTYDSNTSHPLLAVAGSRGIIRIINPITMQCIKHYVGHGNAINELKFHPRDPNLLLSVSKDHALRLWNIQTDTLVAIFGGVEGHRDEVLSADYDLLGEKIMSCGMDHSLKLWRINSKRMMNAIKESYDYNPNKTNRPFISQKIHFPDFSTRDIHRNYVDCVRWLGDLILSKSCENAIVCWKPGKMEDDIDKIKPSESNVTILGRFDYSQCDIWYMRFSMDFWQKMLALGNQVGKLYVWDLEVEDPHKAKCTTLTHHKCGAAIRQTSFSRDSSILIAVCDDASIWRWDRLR

With `CCCc1cc(C)[nH]c(=O)c1CNC(=O)c1cc(-c2ccc(N3CCN(C(C)C)CC3)nc2)cc2c1cnn2C(C)C` [UNC1999], the “inhibition of basal catalytic activity of PRC2 with EED mutants” value in test [1] is on record as “completely abrogates the activity”.

Take `CCN(CC)CCCC[C@H](NC(=O)[C@H](CC(C)C)NC(=O)[C@H](C)NC(=O)[C@H](Cc1ccccc1)NC(=O)c1ccc(C(C)(C)C)cc1)C(=O)N[C@@H](CO)C(=O)OC` [UNC3866] ({Benzoyl(4-tBu)}-FAL[Lys(Et2)]S-OMe): in test [2], the “affinity for EED in solution-based assays” value is listed as “lack of affinity”.
